Paper PMC7237122 (OncoTargets and therapy, 2020)

Assays:
[1] = tested on: JAK2, Tyr705-p-STAT3, Ser725-p-STAT3; assay: H22-tumor-bearing mice: Western blotting of tumor tissue; type: in vivo; details: compared with model group
H22-tumor-bearing mice [2] = assay: H22-tumor-bearing mice: tolerability; type: in vivo; details: for mice analyzed / mice in group: 5-Fu ip 200 mg/kg twice a week, SOLB ip 100 mg/kg once daily, 8 days
In short: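 Animals bearing 7-day H22 tumors (male Kunming, 10~12/group) were treated once daily 09:00–10:00 for 8 days (test agents ip or po); 5-Fu ip 200 mg/kg was given twice weekly. Appearance and behaviour were observed, and diarrhea, irritation and emaciation were recorded. Body weight was followed over therapy. Liver was fixed overnight in 4% buffered paraformaldehyde for HE.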

IL-6 = assay: H22-tumor-bearing mice: IL-6 ELISA of serum and tumor; type: in vivo; details: for IL-6 concentration, tumor ELISA: tumor tissue, compared with model group
In short: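 Male Kunming mice (20~22 g) bearing H22 tumors (100~150 mm3 at day 7, 10~12/group) were dosed 8 days: test agents ip 100 mg/kg or po 400/720 mg/kg daily, or 5-Fu ip 200 mg/kg twice weekly. Mice were fasted 16 h and ether-euthanised. IL-6 was measured by ELISA in eye-collected blood and in liquid-nitrogen-frozen tumor tissue. Mean ± standard error; ANOVA.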

H22-tumor-bearing mice [3] = assay: H22-tumor-bearing mice: tumor size, tumor weight, HE staining; type: in vivo; details: for tumor inhibition rate (TIR), tumor weight: 5-Fu ip 200 mg/kg twice a week, SOLB ip 100 mg/kg once daily, 8 days; for tumor size: H22-tumor-bearing mice, compared with model group
In short: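 In H22-inoculated male Kunming mice (tumors 100~150 mm3, randomised 10~12/group), treatment ran 8 days (daily test agents; 5-Fu twice weekly). Tumor size was measured by Vernier calipers. Tumors were excised after a 16 h fast and ether euthanasia. Inhibition rate was taken from mean tumor indices of drug versus model groups. Tissue was fixed overnight in 4% buffered paraformaldehyde for HE. Mean ± standard error; ANOVA.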

ALT and AST = assay: H22-tumor-bearing mice: liver function; type: in vivo; details: blood of H22-tumor-bearing mice, compared with model group
In short: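 H22 ascites cells were injected into male Kunming mice; tumors of 100~150 mm3 at 7 days were randomised (10~12/group) against saline model and uninoculated normal groups. Test agents were given daily for 8 days (ip 100 mg/kg; po 400 or 720 mg/kg). After a 16 h fast, blood was taken from the eyes for ALT and AST. Mean ± standard error; ANOVA.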

SMMC-7721 cells [4] = assay: MTT analysis of SMMC-7721 cells; type: cell-based
In short: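 SMMC-7721 cells (Shanghai Institute of Cell Biology) were incubated with test extract or compounds, and growth was read by MTT. Mean ± standard error; ANOVA, P<0.05.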

SMMC-7721 cells [5] = assay: Hochest apoptosis test in SMMC-7721 cells; type: cell-based; details: concentration not given
In short: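 Apoptosis in SMMC-7721 cells exposed to test extract or compounds was assessed by Hoechst staining per kit instructions. Mean ± standard error; ANOVA.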

Compound: O=c1[nH]cc(F)c(=O)[nH]1 [5-Fu, 5-fluorouracil]
- protein expressions of JAK2, Tyr705-p-STAT3, Ser725-p-STAT3 (Western) [1]: could inhibit protein expressions of JAK2, Tyr705-p-STAT3, and Ser725-p-STAT3
- mice analyzed / mice in group (H22-tumor-bearing mice [2]): 10/12
- appearance and behavior (adverse reactions) (H22-tumor-bearing mice [2]; therapeutic period): diarrhea and alopecia, their appetite was poor
- weights of mice (H22-tumor-bearing mice [2]; therapeutic period): steadily increased during the therapeutic period except in the 5-Fu group
- IL-6 concentration, serum ELISA (IL-6): increasing not decreasing IL-6
- IL-6 concentration, tumor ELISA (IL-6): higher than the model group
- tumor inhibition rate (TIR), tumor weight (H22-tumor-bearing mice [3]): 91.94%
- tumor size (H22-tumor-bearing mice [3]): the smallest
- HE staining of tumor tissue (H22-tumor-bearing mice [3]; chromatin condensation and nuclear shrinkage, compared to model group): good
- liver function: ALT and AST levels (ALT and AST): the best

Compound: O=C(/C=C/c1ccc(O)cc1)CC(=O)/C=C/c1ccc(O)cc1 [BIS, bisdemethoxycurcumin]
- growth of SMMC-7721 cells (MTT) (SMMC-7721 cells [4]): could inhibit the growth of SMMC-7721 cells in a dose-dependent manner

Compound: O=C(O)/C=C/c1ccc(O)c(O)c1 [CAF, caffeic acid]
- growth of SMMC-7721 cells (MTT) (SMMC-7721 cells [4]): no obvious effects

Compound: OC[C@H]1O[C@@H](O[C@@H]2OC=C[C@H]3[C@H](O)[C@@H]4O[C@]4(CO)[C@@H]23)[C@H](O)[C@@H](O)[C@@H]1O [CAT, catalpol]
- growth of SMMC-7721 cells (MTT) (SMMC-7721 cells [4]): no obvious effects

Compound: O=C(/C=C/c1ccc(O)c(O)c1)O[C@@H]1C[C@](O)(C(=O)O)C[C@@H](O)[C@H]1O [CHL, chlorogenic acid]
- growth of SMMC-7721 cells (MTT) (SMMC-7721 cells [4]): no obvious effects

Compound: COc1cc(/C=C/C(=O)CC(=O)/C=C/c2ccc(O)c(OC)c2)ccc1O [CUR, curcumin]
- growth of SMMC-7721 cells (MTT) (SMMC-7721 cells [4]): could inhibit the growth of SMMC-7721 cells in a dose-dependent manner

Compound: O=C1C[C@@H](c2ccc(O[C@@H]3O[C@H](CO)[C@@H](O)[C@H](O)[C@H]3O)cc2)Oc2cc(O)ccc21 [LIQ, liquiritin]
- growth of SMMC-7721 cells (MTT) (SMMC-7721 cells [4]): no obvious effects

Compound: COc1cc2c(c(OC)c1OC)-c1c(cc3c(c1OC)OCO3)CC(C)C(C)C2 (stereo not shown) [SCHB, schisandrin B]
- growth of SMMC-7721 cells (MTT) (SMMC-7721 cells [4]): could inhibit the growth of SMMC-7721 cells in a dose-dependent manner

Compound: COc1cc2c(c(OC)c1OC)-c1c(cc3c(c1OC)OCO3)C[C@H](C)[C@@](C)(O)C2 [SOLB, schisandrol B]
- effect on apoptosis (Hochest), pure compounds (SMMC-7721 cells [5]): an active ingredient of DWYG extract
- protein expressions of JAK2, Tyr705-p-STAT3, Ser725-p-STAT3 (Western) [1]: could inhibit protein expressions of JAK2, Tyr705-p-STAT3, and Ser725-p-STAT3
- mice analyzed / mice in group (H22-tumor-bearing mice [2]): 12/12
- IL-6 concentration, serum ELISA (IL-6): less than 5-Fu but more than DWYG extract
- IL-6 concentration, tumor ELISA (IL-6): less than in the model group
- tumor inhibition rate (TIR), tumor weight (H22-tumor-bearing mice [3]): 34.98%
- tumor size (H22-tumor-bearing mice [3]): effective but not better than 5-Fu
- growth of SMMC-7721 cells (MTT) (SMMC-7721 cells [4]): could inhibit the growth of SMMC-7721 cells in a dose-dependent manner
- liver function: ALT and AST levels (ALT and AST): effective

Compound: demethoxycurcumin
- growth of SMMC-7721 cells (MTT) (SMMC-7721 cells [4]): could inhibit the growth of SMMC-7721 cells in a dose-dependent manner

Compound: deoxyschizandrin
- effect on apoptosis (Hochest), pure compounds (SMMC-7721 cells [5]): not good
- growth of SMMC-7721 cells (MTT) (SMMC-7721 cells [4]): could inhibit the growth of SMMC-7721 cells in a dose-dependent manner

Compound: schisandrol A [SOLA]
- effect on apoptosis (Hochest), pure compounds (SMMC-7721 cells [5]): not good

Compound: schisantherin A [SINA]
- growth of SMMC-7721 cells (MTT) (SMMC-7721 cells [4]): could inhibit the growth of SMMC-7721 cells in a dose-dependent manner
